Source: ChEMBL document CHEMBL5046273, “Development of a Novel, Small-Molecule Brain-Penetrant Histone Deacetylase Inhibitor That Enhances Spatial Memory Formation in Mice” (J Med Chem, 2022)
pIC50: −log10 of the molar value.

Tests used:
Histone deacetylase 2 [1] = molecular target: T1, Histone deacetylase 2 (Homo sapiens, UniProt Q92769); assay: Inhibition of recombinant human full-length HDAC2 incubated for 10 mins by Glo-luminescence assay
In short: (§1)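 Compounds were serially diluted and incubated with enzyme for 10 min. HDAC-Glo I/II substrate/developer was then added, and luminescence read after 40 min at 23 °C. IC50 from four-parameter fits from two independent titrations, mean ± SD.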

Histone deacetylase 2 [2] = molecular target: T1, Histone deacetylase 2; assay: Inhibition of recombinant human full-length HDAC2 preincubated for 20 mins with DTT followed by enzyme addition and measured after 10 mins by Glo-luminescence assay; in short: as §1

T1 sequence (Q92769 whole entry): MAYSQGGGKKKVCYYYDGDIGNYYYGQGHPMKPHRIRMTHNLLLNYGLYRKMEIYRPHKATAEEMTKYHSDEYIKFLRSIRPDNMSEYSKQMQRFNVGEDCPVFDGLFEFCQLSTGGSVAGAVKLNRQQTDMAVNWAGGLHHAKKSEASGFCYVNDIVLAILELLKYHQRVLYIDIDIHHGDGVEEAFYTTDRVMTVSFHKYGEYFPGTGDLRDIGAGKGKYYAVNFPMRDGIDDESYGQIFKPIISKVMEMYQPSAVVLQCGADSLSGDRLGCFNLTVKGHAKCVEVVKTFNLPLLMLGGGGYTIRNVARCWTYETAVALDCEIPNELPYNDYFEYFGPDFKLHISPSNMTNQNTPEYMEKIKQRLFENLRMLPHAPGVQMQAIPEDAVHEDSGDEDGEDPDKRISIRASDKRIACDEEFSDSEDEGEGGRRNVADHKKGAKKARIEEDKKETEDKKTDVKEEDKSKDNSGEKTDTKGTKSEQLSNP

pIC50 (Histone deacetylase 2 [1]): 3.55 | pIC50 (Histone deacetylase 2 [2]): 4.77
SMILES: CCCC[C@@H](NC(=O)CC(O)/C=C/CCSSCC/C=C/C(O)CC(=O)N[C@H](CCCC)C(=O)OC)C(=O)OC (some centres not stated)
